Data on two compounds can be found in ChEMBL document CHEMBL4190389, “Synthesis and activity of di- or trisubstituted N-(phenoxyalkyl)- or N-{2-[2-(phenoxy)ethoxy]ethyl}piperazine derivatives on the central nervous system” (Bioorg Med Chem Lett, 2018).

Broadly, the ED50 is the midpoint of the dose-response relation. One may read the Ki as a dissociation constant, usually derived from enzyme kinetics or from competition with a known ligand. As a reminder, the IC50 is the concentration that inhibits the measured activity by half. Usually TD50 stands for the dose at which the toxic effect under study appears in half of the subjects.

For data set [1], the system named is Mus musculus. Put plainly: Anticonvulsant activity in ip dosed Albino Swiss CD-1 mouse assessed as dose required to protect against 50 Hz current-induced seizure. It is filed as functional. Conditions: Swiss CD-1, ip.
The test system of data set [2] is Mus musculus. Put plainly: Toxicity in Albino Swiss CD-1 mouse assessed as death at 30 to 100 mg/kg, ip. It is filed as organism-based. Conditions: in vivo. A digest of the protocol:
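Deaths counted in mice during maximal electroshock (MES) seizure testing after i.p. dosing, 6 mice per dose (3 or 1 at some top doses); recorded as number dead/number tested alongside protection and rotarod motor impairment (10 rpm); untreated control group included.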

The test system of data set [3] is Mus musculus. Put plainly: Anticonvulsant activity in Albino Swiss CD-1 mouse assessed as protection against 50 Hz current-induced seizure at 100 mg/kg, ip. In kind it is functional, organism-based.
In data set [4] the test system is Mus musculus. As to the kind of experiment: Antidepressant-like activity in Albino Swiss CD-1 mouse assessed as immobility time at 10 mg/kg, ip administered 30 mins prior to test measured for last 4 mins of 6 mins observation by forced swim test (reference value: 153.9 to 201.9 secs). It is filed as functional.
In data set [5] the target is 5-hydroxytryptamine receptor 6 (Homo sapiens, UniProt P50406). As to the kind of experiment: Displacement of [3H]LSD from recombinant human 5-HT6 receptor expressed in CHO cells cell membranes after 60 mins by liquid scintillation counting method. For orientation: Displacement assays read how much labelled ligand stays bound in the presence of the test substance.
For data set [6], the system named is Mus musculus. As to the kind of experiment: Toxicity in Albino Swiss CD-1 mouse assessed as effect on locomotory activity at 5 to 10 mg/kg, ip administered for 30 mins prior to test measured for 1 min. It is filed as organism-based. Conditions: in vivo. An outline of the steps: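 Mice dosed i.p. 30 min before test; vehicle groups received 0.9% NaCl. Spontaneous locomotion scored as number of crossings during a 1-min session. Each dose compared with its own vehicle group by Student t-test; mean ± SEM, n = 8–10 mice per group.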

The target of data set [7] is T1, 5-hydroxytryptamine receptor 1A (Homo sapiens) (UniProt P08908).
T1 sequence (whole entry): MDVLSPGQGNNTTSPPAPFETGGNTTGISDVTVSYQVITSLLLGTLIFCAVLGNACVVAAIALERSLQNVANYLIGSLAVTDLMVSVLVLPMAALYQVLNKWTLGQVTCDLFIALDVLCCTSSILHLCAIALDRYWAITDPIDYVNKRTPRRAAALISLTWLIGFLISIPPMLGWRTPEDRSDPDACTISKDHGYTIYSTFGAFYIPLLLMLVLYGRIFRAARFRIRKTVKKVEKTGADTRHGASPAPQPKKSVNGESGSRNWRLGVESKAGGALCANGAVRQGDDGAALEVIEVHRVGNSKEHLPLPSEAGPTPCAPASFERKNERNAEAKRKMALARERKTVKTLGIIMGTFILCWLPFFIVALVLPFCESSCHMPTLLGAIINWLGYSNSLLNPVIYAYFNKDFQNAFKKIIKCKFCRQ
As to the kind of experiment: Displacement of [3H]8-OH-DPAT from recombinant human 5-HT1A receptor expressed in HEK293 cell membranes at 10^-5 M after 60 mins by liquid scintillation counting method.

The target of data set [8] is 5-hydroxytryptamine receptor 7 (Homo sapiens, UniProt P34969). As to the kind of experiment: biochemical. It is filed as cell-based, CHO.
In data set [9] the test system is Mus musculus. As to the kind of experiment: Antidepressant-like activity in Albino Swiss CD-1 mouse assessed as immobility time at 5 mg/kg, ip administered 30 mins prior to test measured for last 4 mins of 6 mins observation by forced swim test (reference value: 153.9 to 201.9 secs). In kind it is functional.
Data set [10] concerns the target T2, 5-hydroxytryptamine receptor 2A (Homo sapiens, UniProt P28223). Put plainly: Antagonist activity at human 5-HT2A receptor expressed in CHO-K1 cells co-expressing Galpha16 assessed as decrease in serotonin calcium mobilization preincubated for 30 mins followed by serotonin challenge measured for 30 secs by aequorin-derived luminescence assay. It is filed as functional, cell-based. Background: Calcium flux is commonly read through the fluorescence of an indicator in the cells.

In data set [11] the test system is Mus musculus. As to the kind of experiment: Anticonvulsant activity in Albino Swiss CD-1 mouse assessed as protection against 50 Hz current-induced seizure at 45 mg/kg, ip. It is filed as functional, organism-based.
Data set [12] can be described thus: Neurotoxicity in ip dosed Albino Swiss CD-1 mouse assessed as minimum dose required to induce motor impairment treated 30 mins prior to test by rotarod test. Particulars: in vivo. It is filed as toxicity, organism-based.
In data set [13] the test system is Mus musculus. Put plainly: Antidepressant-like activity in Albino Swiss CD-1 mouse assessed as immobility time at 20 mg/kg, ip administered 30 mins prior to test measured for last 4 mins of 6 mins observation by forced swim test (reference value: 153.9 to 201.9 secs). It is filed as functional.
Data set [14] has as its system Mus musculus. As to the kind of experiment: Anxiolytic-like activity in Albino Swiss CD-1 mouse assessed as increase in number of punished crossings at 5 to 10 mg/kg, ip administered for 30 mins prior to test measured for 1 min by four-plate test. It is filed as functional, organism-based. An outline of the steps:
(§1)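 Four-plate test in mice, i.p., 30 min before test; vehicle 0.9% NaCl; doses 1.25–10 mg/kg; number of punished crossings counted; mean ± SEM, n = 8–10 mice per group; ANOVA F statistics.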

For data set [15], the target named is T2, 5-hydroxytryptamine receptor 2A. Put plainly: biochemical. In kind it is cell-based, HEK293.
In data set [16] the test system is Mus musculus. Put plainly: Neurotoxicity in Albino Swiss CD-1 mouse assessed as motor impairment at 100 mg/kg, ip treated 30 mins prior to test by rotarod test. In kind it is toxicity, organism-based. Particulars: in vivo, 0.5 h. On the technique in general: Falling from the rotarod earlier than controls is read as motor impairment.
Data set [17] can be described thus: Protection index, ratio of TD50 for motor impairment in ip dosed Swiss albino CD-1 mouse to ED50 for protection against 50 Hz current-induced seizures in ip dosed Swiss albino CD-1 mouse. It is filed as toxicity, organism-based, Swiss CD-1. Conditions: in vivo, read-out: Ratio TD50/ED50.
Another data set deals with D(2) dopamine receptor (Homo sapiens, UniProt P14416). As to the kind of experiment: Displacement of [3H]methylspiperonee from recombinant human D2 receptor expressed in HEK293 cells cell membranes after 60 mins by liquid scintillation counting method.
Data set [18] concerns the target T3, Alpha-1A adrenergic receptor (Homo sapiens, UniProt P35348).
T3 sequence (P35348 whole entry): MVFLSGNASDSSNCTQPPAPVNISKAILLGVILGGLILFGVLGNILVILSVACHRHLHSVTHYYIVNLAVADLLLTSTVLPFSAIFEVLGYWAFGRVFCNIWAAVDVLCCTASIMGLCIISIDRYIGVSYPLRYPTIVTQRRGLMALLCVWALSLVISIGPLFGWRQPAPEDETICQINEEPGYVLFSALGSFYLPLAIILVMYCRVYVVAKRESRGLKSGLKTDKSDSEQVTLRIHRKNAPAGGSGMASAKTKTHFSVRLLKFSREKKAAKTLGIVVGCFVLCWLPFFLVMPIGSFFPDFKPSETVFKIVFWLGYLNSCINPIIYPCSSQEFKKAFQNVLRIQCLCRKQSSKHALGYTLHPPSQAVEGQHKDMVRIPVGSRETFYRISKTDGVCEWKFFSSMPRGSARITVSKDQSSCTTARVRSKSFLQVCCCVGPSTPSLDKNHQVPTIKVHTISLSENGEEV
Put plainly: Displacement of [3H]prazosin from recombinant human alpha1 adrenoceptor expressed in CHO cell membranes after 30 mins by liquid scintillation counting method.

For data set [19], the system named is Mus musculus. Put plainly: Antidepressant-like activity in ip dosed Albino Swiss CD-1 mouse assessed as decrease in immobility time administered […] prior to test measured for last 4 mins of 6 mins observation by forced swim test (reference value: 153.9 to 201.9 secs). In kind it is functional.
In another data set the test system is Rattus norvegicus. Put plainly: Antidepressant-like activity in ip dosed Wistar rat assessed as decrease in immobility time administered 45 mins prior to test measured for last 4 mins of 6 mins observation by forced swim test (reference value: 153.9 to 201.9 secs). It is filed as functional.
Data set [20] deals with T4, Adrenergic receptor alpha-1 (Rattus norvegicus, UniProt P15823+P23944+P43140).
T4 sequence (P15823 whole entry): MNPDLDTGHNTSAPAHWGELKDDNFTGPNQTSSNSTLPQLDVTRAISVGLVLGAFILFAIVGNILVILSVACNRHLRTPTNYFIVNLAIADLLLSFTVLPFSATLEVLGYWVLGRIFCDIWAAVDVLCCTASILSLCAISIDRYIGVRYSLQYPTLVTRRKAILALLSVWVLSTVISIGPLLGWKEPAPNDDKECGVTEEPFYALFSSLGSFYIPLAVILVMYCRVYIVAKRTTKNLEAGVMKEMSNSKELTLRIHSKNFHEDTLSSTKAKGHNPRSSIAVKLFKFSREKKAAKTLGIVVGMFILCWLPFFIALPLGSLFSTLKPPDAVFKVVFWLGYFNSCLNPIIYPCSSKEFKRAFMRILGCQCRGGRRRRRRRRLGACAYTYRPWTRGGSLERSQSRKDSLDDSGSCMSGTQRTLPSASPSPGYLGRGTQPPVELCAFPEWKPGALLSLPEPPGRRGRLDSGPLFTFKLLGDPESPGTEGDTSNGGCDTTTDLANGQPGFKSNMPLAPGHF
T4 sequence (P23944 whole entry): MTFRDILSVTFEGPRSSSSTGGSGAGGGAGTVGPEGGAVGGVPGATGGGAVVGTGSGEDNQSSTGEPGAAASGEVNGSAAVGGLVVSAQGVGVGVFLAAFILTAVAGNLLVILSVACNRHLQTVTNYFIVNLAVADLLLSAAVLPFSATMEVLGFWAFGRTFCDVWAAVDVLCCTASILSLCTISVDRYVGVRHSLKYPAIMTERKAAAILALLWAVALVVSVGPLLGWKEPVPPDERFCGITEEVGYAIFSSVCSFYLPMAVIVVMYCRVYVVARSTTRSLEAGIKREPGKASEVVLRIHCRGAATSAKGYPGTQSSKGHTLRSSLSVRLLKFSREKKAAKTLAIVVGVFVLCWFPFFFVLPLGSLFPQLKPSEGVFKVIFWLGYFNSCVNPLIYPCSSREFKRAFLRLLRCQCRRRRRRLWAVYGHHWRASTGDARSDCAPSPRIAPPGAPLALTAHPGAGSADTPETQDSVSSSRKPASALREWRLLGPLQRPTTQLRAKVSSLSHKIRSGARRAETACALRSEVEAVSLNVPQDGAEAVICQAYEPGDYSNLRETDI
T4 sequence (P43140 whole entry): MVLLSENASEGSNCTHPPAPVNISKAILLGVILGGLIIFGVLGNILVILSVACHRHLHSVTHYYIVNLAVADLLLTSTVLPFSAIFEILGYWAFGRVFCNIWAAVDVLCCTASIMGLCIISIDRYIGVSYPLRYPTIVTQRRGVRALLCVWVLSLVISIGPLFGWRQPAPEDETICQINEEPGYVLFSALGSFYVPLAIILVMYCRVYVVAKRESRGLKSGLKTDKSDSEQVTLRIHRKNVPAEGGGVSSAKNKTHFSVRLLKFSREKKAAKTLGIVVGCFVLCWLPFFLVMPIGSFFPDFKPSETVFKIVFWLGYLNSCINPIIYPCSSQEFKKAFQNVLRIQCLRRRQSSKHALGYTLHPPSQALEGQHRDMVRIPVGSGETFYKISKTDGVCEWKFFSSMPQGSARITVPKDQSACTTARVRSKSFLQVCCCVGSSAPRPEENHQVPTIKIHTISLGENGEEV
As to the kind of experiment: Displacement of [3H]-prazosin from Wistar rat cerebral cortex membranes alpha1 adrenoceptor by liquid scintillation counting method. Further details: species or system Membrane.

In data set [21] the test system is Mus musculus. Put plainly: Anxiolytic-like activity in ip dosed Albino Swiss CD-1 mouse assessed as increase in number of punished crossings administered for 30 mins prior to test measured for 1 min by four-plate test. In kind it is functional. An outline of the steps:
as §1

Active and inactive are the calls of the source. No cut-off for these calls is given here.

T2 sequence (P28223 whole entry): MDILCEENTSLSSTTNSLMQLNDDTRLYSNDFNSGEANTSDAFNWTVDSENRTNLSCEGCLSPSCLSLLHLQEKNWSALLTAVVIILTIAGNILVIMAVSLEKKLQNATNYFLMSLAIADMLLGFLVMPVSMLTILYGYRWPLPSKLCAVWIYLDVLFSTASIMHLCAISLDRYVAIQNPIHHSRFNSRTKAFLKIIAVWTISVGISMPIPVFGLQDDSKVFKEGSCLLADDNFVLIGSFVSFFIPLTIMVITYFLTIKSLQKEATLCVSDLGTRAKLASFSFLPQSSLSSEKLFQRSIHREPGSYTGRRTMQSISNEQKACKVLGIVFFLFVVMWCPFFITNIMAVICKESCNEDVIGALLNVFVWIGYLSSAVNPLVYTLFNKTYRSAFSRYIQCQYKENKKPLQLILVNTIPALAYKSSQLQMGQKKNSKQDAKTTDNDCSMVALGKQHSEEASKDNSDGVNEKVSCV
5-hydroxytryptamine receptor 6, sequence (P50406 whole entry): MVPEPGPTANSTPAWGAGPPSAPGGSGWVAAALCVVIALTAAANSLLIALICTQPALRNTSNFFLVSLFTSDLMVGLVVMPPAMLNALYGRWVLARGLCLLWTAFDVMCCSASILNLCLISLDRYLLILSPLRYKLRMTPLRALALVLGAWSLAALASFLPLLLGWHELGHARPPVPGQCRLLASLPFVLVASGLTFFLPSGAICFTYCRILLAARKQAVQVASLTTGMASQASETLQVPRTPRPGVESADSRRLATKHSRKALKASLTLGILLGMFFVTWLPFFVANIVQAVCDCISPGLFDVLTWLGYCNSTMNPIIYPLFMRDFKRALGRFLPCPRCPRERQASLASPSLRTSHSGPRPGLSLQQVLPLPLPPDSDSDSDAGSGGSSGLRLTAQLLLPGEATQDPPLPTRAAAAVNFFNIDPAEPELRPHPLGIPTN
5-hydroxytryptamine receptor 7, sequence (P34969 whole entry): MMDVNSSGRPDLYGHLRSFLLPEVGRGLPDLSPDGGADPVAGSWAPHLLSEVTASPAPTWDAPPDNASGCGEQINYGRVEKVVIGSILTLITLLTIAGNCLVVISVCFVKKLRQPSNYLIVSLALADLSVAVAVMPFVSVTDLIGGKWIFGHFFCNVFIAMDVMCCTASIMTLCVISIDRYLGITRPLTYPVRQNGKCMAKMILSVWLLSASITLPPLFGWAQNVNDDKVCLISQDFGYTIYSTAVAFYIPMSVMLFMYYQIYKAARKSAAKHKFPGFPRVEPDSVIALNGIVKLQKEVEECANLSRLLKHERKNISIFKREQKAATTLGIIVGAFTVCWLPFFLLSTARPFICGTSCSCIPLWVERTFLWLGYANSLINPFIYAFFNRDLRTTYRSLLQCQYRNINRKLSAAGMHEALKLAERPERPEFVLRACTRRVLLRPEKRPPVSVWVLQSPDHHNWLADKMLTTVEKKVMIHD
D(2) dopamine receptor, sequence (P14416 whole entry): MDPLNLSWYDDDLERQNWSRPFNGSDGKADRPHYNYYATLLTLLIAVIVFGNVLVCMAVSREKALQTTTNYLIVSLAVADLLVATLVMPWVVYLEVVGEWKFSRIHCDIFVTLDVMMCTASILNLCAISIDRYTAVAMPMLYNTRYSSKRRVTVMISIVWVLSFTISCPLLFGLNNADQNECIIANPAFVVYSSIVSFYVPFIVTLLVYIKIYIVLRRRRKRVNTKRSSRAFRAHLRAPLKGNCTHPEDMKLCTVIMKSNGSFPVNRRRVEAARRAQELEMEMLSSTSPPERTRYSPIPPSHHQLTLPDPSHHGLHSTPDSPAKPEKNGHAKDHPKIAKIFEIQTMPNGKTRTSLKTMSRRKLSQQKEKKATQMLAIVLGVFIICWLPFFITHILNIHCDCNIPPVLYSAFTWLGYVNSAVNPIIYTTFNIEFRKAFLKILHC

In the case of `Cc1cccc(OCCOCCN2CCN(CCc3ccccc3)CC2)c1C.Cl.Cl`, the 50% effective dose (ED50) with Mus musculus [1] stood at 22.2 mg/kg. Moreover, the Activity entry is on record as “Non-Toxic” with Mus musculus [2], “Non-Toxic” in the data set with Mus musculus [6] and “Toxic” with Mus musculus [16]. Further, the result in the data set on Mus musculus [3] and in the data set on Mus musculus [11] was Active. Further, the Time is recorded as 161.1 s in the data set with Mus musculus [4], 157.6 s with Mus musculus [9] and 162.1 s in the data set on Mus musculus [13]. Also, the Ki stood at 200 nM in data set [5]; 388 nM in [8]; 220 nM in [15]; 1210 nM at D(2) dopamine receptor; 36 nM in data set [18]. For the same compound, in [7], the inhibition entry was “inactive”. In addition, the IC50 in [10] is 6970 nM. Moreover, in [12], the TD50 at 0.5 h worked out at 35.5 mg/kg. For the same compound, the outcome in the data set with Mus musculus [14] was inactive. Also, the selectivity ratio in data set [17] was determined as 1.6.

With `COc1ccccc1N1CCN(CCOCCOc2c(C)cccc2C)CC1.Cl`, the ED in the data set on Mus musculus [19] came out at 2.5 mg/kg; in the data set with Rattus norvegicus it was 5 mg/kg; in the data set on Mus musculus [21], 2.5 mg/kg. This compound also yielded an inhibition constant Ki in data set [20] of 23 nM.
